Screens (PubChem BioAssay)
STAT1 activator: activators of IFN-gamma induced STAT1 signaling | NIH 3T3 STAT1-luciferase reporter, luminescence; 100% = IFN-gamma alone, no compound | activation (% of control), % at 5.5 µM | 2.6% of 200,000 active;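 active = activation above the screen-wide mean activation plus 3 SD, cut at about 130% in these data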;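 also: raw ratio to IFN-gamma control signal so 100% means no change and 0% no light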
STAT1 blocker: STAT1 signaling inhibition; inhibition, % at 5.5 µM; NIH 3T3 STAT1-luciferase reporter, IFN-gamma, luminescence; 0.35% of 200,000 active;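 active = inhibition above a set limit, the mean inhibition across all tested compounds plus 3 SD, cut at about 34% in these data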;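 also: 0% = IFN-gamma with DMSO and 100% = IFN-gamma with 300 µM nifuroxazide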
STAT3 act: activators of IL-6 induced STAT3 signaling; U3A cells, IL-6 STAT3-luciferase reporter, luminescence; 100% = signal with IL-6 EC80 alone; activation (% of control), % at 5.6 µM; 0.91% of 190,000 active; AID 871;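 active = activation above the screen-wide mean of compound activation plus 3 SD, cut at about 130% in these data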;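 also: 0% = background luminescence of wells with medium and substrate only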
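system = STAT3-luciferase reporter U3A cells | reagent = IL-6 stimulus at 33 ng/mL final | timing = 1 h compound pre-exposure, 6 h IL-6 stimulation, 37 °C | measured by = luminescence | evaluation = % activation versus median of IL-6-stimulated wells | control set = IL-6-only wells as 100% reference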
NF-kB neuron act: compounds increasing NF-kB expression in human neuronal cells. NF-kB reporter expression; active compounds read high. fold change at 12.5 µM. 1.6% of 190,000 active; in the data active = fold change above about 3.3
APP 5'UTR act: activates APP 5'UTR luciferase reporter; AID 1276; 1% of 190,000 active; SH-SY5Y APP 5'UTR luciferase reporter, luminescence; zero percent = DMSO vehicle wells; activation, % at 2 µM;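 active = activation above a set limit, based on mean plus 3 SD of controls, cut at about 140% in these data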
STAT3 blocker: inhibitors of IL-6 induced STAT3 signaling. U3A cells, IL-6 STAT3-luciferase reporter, luminescence; host cell line lacks STAT1. inhibition, % at 5.5 µM. 0.89% of 190,000 active. AID 862;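 active = inhibition above the mean inhibition across all screened compounds plus 3 SD, cut at about 44% in these data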;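 also: 0% = DMSO only wells and 100% = 100 µM nifuroxazide control wells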
Starred values were filed as active, the others as inactive; · = not tested or not shown. A selection: hits, their analogues and other compounds. The true share with any hit is near 4.9%.

SMILES	STAT1 activator	STAT1 blocker	STAT3 act	NF-kB neuron act	APP 5'UTR act	STAT3 blocker
CCc1ccc(CN(C(=O)c2cc3ccccc3oc2=O)C2CCS(=O)(=O)C2)cc1 (configuration not stated)	129.2*	-32.5	117.8	4.12*	105.4	-18.5
NC(=O)Cc1nc(-c2ccc(Br)cc2)cs1	103.1	-3.4	99.2	1.31	12.2	3.5
CC(NC(=O)/C(C#N)=C1\N=C(NC(=O)c2cccs2)c2ccccc21)c1ccccc1 (configuration not stated)	96.5	3.9	109.6	0.75	-1.7	-8.7
Cc1cc2nc(-c3ccc(SCc4ccc(C#N)cc4)nc3)[nH]c2cc1C	101.9	-2.1	90.5	0.62	34.3	18.6
Nc1nc(N2CCN(C(=O)c3ccco3)CC2)nc2ccccc12	110.4	-11.3	96.5	1.62	19.7	7.2
COc1ccc(S(=O)(=O)N2c3cc(Cl)ccc3Oc3nc4ccccc4nc32)cc1	95.1	-0.4	107.5	3.64*	17.2	-6.7
Cn1c(O)c(C(C#N)=C2N=c3ccccc3=N2)c2ccccc21	87.0	14.2	134.7*	0.81	0.4	-34.1
CN(C)S(=O)(=O)c1cc(NC2CC(=O)N(c3ccc(F)cc3)C2=O)ccc1Cl (configuration not stated)	104.5	-4.1	102.7	1.14	-7.9	-2.7
COc1ccc(CNC(=O)c2c(C)oc3c2C(=O)c2ccccc2C3=O)cc1	111.2	-12.3	102.0	0.34	-9.5	-2.5
O=C(O)c1ccccc1Nc1ccc([N+](=O)[O-])cc1	139.3*	-44.1	110.2	2.27	2.5	-15.2
O=[N+]([O-])c1cccn2cc(-c3ccc(Br)cc3)nc12	140.0*	-46.7	112.8	·	63.5	-9.2
N/C(=N/O)c1ccccc1N1CCC(Cc2ccccc2)CC1	73.5	27.9	70.4	0.7	44.8	38.1
Cc1noc(C)c1C(=O)N1CCCC(C(=O)c2cccc(C(F)(F)F)c2)C1 (configuration not stated)	97.0	2.4	98.5	1.18	0.9	12.8
CCC(NC(=O)Nc1nnc(C(F)(F)F)s1)(C(F)(F)F)C(F)(F)F	44.2	61.0*	21.3	0.7	1.8	99.2*
CCc1c(C)nc2cc(-c3ccc(OC)cc3)[nH]n2c1=O	129.9*	-33.4	107.0	2.26	111.9	-1.6
Cc1occc1C(=O)NNC(=O)c1ccccc1F	112.9	-13.4	91.2	2.05	22.4	18.0
O=C(CSc1ncnc2ccccc12)c1ccco1	132.4*	-35.2	101.5	5.58*	146.1*	5.9
CC(=Nc1cccc(C)c1)c1sc2ccccc2c1O	169.8*	-76.3	137.9*	6.01*	137.3*	-38.8
CCCc1ccc(OCc2nc(-c3ccc(NC(=O)c4cccs4)cc3)no2)cc1	125.9	-29.1	105.0	1.66	39.9	-5.6
CCOc1cc(C2C3=C(CC(C)(C)CC3=O)Nc3n[nH]c(C)c32)ccc1O (configuration not stated)	97.0	3.1	96.2	1.1	-0.2	9.1
O=C(Nc1ccc2c(c1)OCO2)OCc1ccccc1	134.6*	-37.5	99.0	5.13*	140.3*	6.1
COc1ccc(-c2nc3c(-c4ccccc4)cnn3cc2C)cc1F	114.6	-17.9	91.5	1.24	25.5	14.0
COC(=O)c1ccc2nc(Nc3nc4c(F)cc(F)cc4s3)sc2c1	37.8	69.8*	20.8	1.32	-4.0	93.6*
CCc1cccc(C)c1NC(=O)CN(C)Cc1ccccc1F	94.8	5.9	94.3	1.17	9.5	10.4
CCOc1ccccc1NC(=O)COC(=O)C(CC)c1ccccc1 (configuration not stated)	100.1	-1.5	106.0	1.01	-6.8	1.1
SMILES	STAT1 activator	STAT1 blocker	STAT3 act	NF-kB neuron act	APP 5'UTR act	STAT3 blocker
COCC(C)n1c(C)cc(C(=O)COC(=O)CN=C2NS(=O)(=O)c3ccccc32)c1C (configuration not stated)	101.8	-2.5	103.6	1.06	15.7	-3.0
CCCOc1ccc(CC(=O)NNC(=S)Nc2ccccc2)cc1Br	112.8	-8.6	96.7	3.31*	11.9	6.1
CCN(CC)C(=O)c1ccc2c(c1)nnn2C	99.6	0.4	101.2	1.14	12.7	3.3
CC(/C=C1\SC(=O)N(CCCC(=O)O)C1=O)=C\c1ccccc1	66.3	35.8*	31.1	0.28	-78.5	83.7*
COc1ccc(CCNC(=O)Nc2ccc3c(c2)OCO3)cc1OC	95.4	2.9	95.4	1.11	10.6	10.7
COc1ccc(-c2nn(-c3ccccc3)cc2/C=N/NC(=O)c2ccc(Br)o2)cc1	99.9	0.1	69.4	0.5	-0.5	45.1*
COc1ccc(C(=O)/C=C2\Sc3ccccc3N2C)cc1	131.7*	-33.0	114.8	7.29*	195.2*	-14.7
CC(=O)N1CCc2ccccc2C1CC(=O)O (configuration not stated)	95.3	5.3	103.0	1.23	-11.7	6.0
Cc1ccc(S(=O)(=O)c2c(C)nn(C(C)(C)C)c2OC(=O)c2ccco2)cc1	137.8*	-40.8	122.2	1.11	-8.4	-20.5
c1ccc2c(c1)nnn2-c1ncnc2sccc12	133.5*	-35.0	99.5	2.09	16.2	2.8
Cc1ccc(C(=O)COC(=O)c2cccc(NC(=O)c3ccc([N+](=O)[O-])cc3[N+](=O)[O-])c2)cc1	61.2	43.4*	64.9	3.02	163.5*	46.1*
COC(c1ccccc1)c1nnc(CCC(=O)N(C)Cc2cccc(-n3cccn3)c2)o1 (configuration not stated)	131.3*	-37.0	107.6	2.44	39.2	-3.5
Cc1ccc(-n2[nH]c(C)c(C=NC34CN5CN(CN(C5)C3)C4)c2=O)cc1C	99.0	1.0	103.8	1.04	3.0	-4.3
Cc1cc(N/N=C/c2ccco2)c2ccccc2n1	105.4	-6.9	108.5	1.38	-1.4	-2.0
Fc1ccc(-c2nc3c(-c4ccc(Cl)cc4)cnn3cc2CCN2CCOCC2)cc1	94.2	4.9	87.5	0.78	-4.7	18.5
Cc1ccc(Nc2ncccc2C(N)=O)cc1[N+](=O)[O-]	141.3*	-47.1	98.8	1.16	75.4	1.6
c1ccc(Nc2nc(-c3ccncc3)cs2)cc1	145.3*	-61.0	108.7	2.09	39.8	-6.5
O=C(NCCc1ccccc1)Nc1ccc2c(c1)OCO2	139.7*	-47.7	112.1	4.32*	115.1	-9.6
CC(=O)Nc1cccc(OCC(O)Cn2c(C)nc3ccccc32)c1 (configuration not stated)	96.0	4.9	89.3	0.93	20.7	14.9
COc1cc(C(=O)Nc2nc3ccccc3[nH]2)cc(OC)c1OC	97.5	2.7	77.2	0.81	-13.0	29.7
CCOc1ccc(NC(=O)Nc2cccc(C(=O)O)c2)cc1	10.2	96.2*	10.4	1.85	-70.4	110.0*
CCOc1ccc(N2Cc3ccccc3C2)cc1	141.0*	-44.8	96.0	·	104.7	7.3
O=C1c2ccccc2NC(c2ccccc2)N1/N=C/c1ccccc1 (configuration not stated)	112.4	-13.9	89.2	3.8*	127.8	18.1
Fc1ccccc1CSc1nc2ccccc2[nH]1	135.7*	-38.9	92.1	10.1*	198.0*	9.6
CCNC(=S)N/N=C/c1sc(N2CCCCC2)nc1-c1cccs1	118.6	-17.0	109.7	1.12	15.7	-14.8
CCOc1ccc2nc(NC(=O)COC)sc2c1	138.4*	-42.6	88.8	4.91*	139.7*	19.2
